In paper PMC9071996 (RSC Advances, 2019):

Columns and labels:
Format in all cases: cell-based
A549 cells = assay: MTS cytotoxicity assay, A549; conditions: Homo sapiens, A549, 72 h, read-out: IC50 (μM) A549
Summary of the method: (§1)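 MTS viability assay in A549, MDA-MB-231 and RPMI-8226 human cancer cells. All compounds were first screened at 10 and 50 μM. Compounds that crossed a set viability threshold in this screen went on to IC50 determination.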

RPMI-8226 cells = assay: MTS cytotoxicity assay, RPMI-8226; conditions: Homo sapiens, RPMI-8226, 72 h, read-out: IC50 (μM) RPMI-8226
Summary of the method: as §1

MDA-MB-231 cells = assay: MTS cytotoxicity assay, MDA-MB-231; conditions: Homo sapiens, MDA-MB-231, 72 h, read-out: IC50 (μM) MBA-MD-231
Summary of the method: as §1

GES-1 cells = assay: MTS cytotoxicity assay, normal GES-1 cells; conditions: Homo sapiens, GES1, 72 h, read-out: IC50 (μM) GES-1

SMILES | IC50 (A549 cells) [µM] | IC50 (RPMI-8226 cells) [µM] | IC50 (MDA-MB-231 cells) [µM] | IC50 (GES-1 cells) [µM]
CC12CCC(c3c(-c4ccccc4F)nc(N)nc31)C2(C)C (stereo not drawn) [Compound 3a, 4-(2-Fluorophenyl)-8,9,9-trimethyl-5,6,7,8-tetrahydro-5,8-methanoquinazolin-2-amine] | > 50 | > 50 | 32.85 ± 0.31 | > 50
CC12CCC(c3c(-c4cccc(F)c4)nc(N)nc31)C2(C)C (stereo not drawn) [Compound 3b, 4-(3-Fluorophenyl)-8,9,9-trimethyl-5,6,7,8-tetrahydro-5,8-methanoquinazolin-2-amine] | 24.35 ± 0.01 | > 50 | 28.56 ± 0.26 | > 50
CC12CCC(c3c(-c4ccc(F)cc4)nc(N)nc31)C2(C)C (stereo not drawn) [Compound 3c, 4-(4-Fluorophenyl)-8,9,9-trimethyl-5,6,7,8-tetrahydro-5,8-methanoquinazolin-2-amine] | 12.63 ± 0.02 | 9.3 ± 0.34 | 12.59 ± 0.04 | > 50
CC12CCC(c3c(-c4ccccc4Cl)nc(N)nc31)C2(C)C (stereo not drawn) [Compound 3d, 4-(2-Chlorophenyl)-8,9,9-trimethyl-5,6,7,8-tetrahydro-5,8-methanoquinazolin-2-amine] | 16.9 ± 0.5 | 11.4 ± 0.18 | 25.5 ± 0.39 | > 50
CC12CCC(c3c(-c4cccc(Cl)c4)nc(N)nc31)C2(C)C (stereo not drawn) [Compound 3e, 4-(3-Chlorophenyl)-8,9,9-trimethyl-5,6,7,8-tetrahydro-5,8-methanoquinazolin-2-amine] | 10.63 ± 0.09 | 10.4 ± 0.35 | 23.3 ± 0.44 | > 50
CC12CCC(c3c(-c4ccccc4Br)nc(N)nc31)C2(C)C (stereo not drawn) [Compound 3g, 4-(2-Bromophenyl)-8,9,9-trimethyl-5,6,7,8-tetrahydro-5,8-methanoquinazolin-2-amine] | 23.32 ± 0.03 | > 50 | 18.3 ± 0.26 | > 50
CC12CCC(c3c(-c4cccc(Br)c4)nc(N)nc31)C2(C)C (stereo not drawn) [Compound 3h, 4-(3-Bromophenyl)-8,9,9-trimethyl-5,6,7,8-tetrahydro-5,8-methanoquinazolin-2-amine] | > 50 | > 50 | > 50 | > 50
CC12CCC(c3c(-c4ccc(Br)cc4)nc(N)nc31)C2(C)C (stereo not drawn) [Compound 3i, 4-(4-Bromophenyl)-8,9,9-trimethyl-5,6,7,8-tetrahydro-5,8-methanoquinazolin-2-amine] | 16.45 ± 0.04 | 18.94 ± 0.08 | 8.66 ± 0.17 | > 50
Cc1ccccc1-c1nc(N)nc2c1C1CCC2(C)C1(C)C (stereo not drawn) [Compound 3j, 8,9,9-Trimethyl-4-(o-tolyl)-5,6,7,8-tetrahydro-5,8-methanoquinazolin-2-amine] | 22.54 ± 0.15 | > 50 | 26.2 ± 0.4 | > 50
Cc1cccc(-c2nc(N)nc3c2C2CCC3(C)C2(C)C)c1 (stereo not drawn) [Compound 3k, 8,9,9-Trimethyl-4-(m-tolyl)-5,6,7,8-tetrahydro-5,8-methanoquinazolin-2-amine] | 18 ± 0.18 | > 50 | 20 ± 0.09 | > 50
Cc1ccc(-c2nc(N)nc3c2C2CCC3(C)C2(C)C)cc1 (stereo not drawn) [Compound 3l, 8,9,9-Trimethyl-4-(p-tolyl)-5,6,7,8-tetrahydro-5,8-methanoquinazolin-2-amine] | 15.32 ± 0.09 | 13.86 ± 0.09 | 15.68 ± 0.14 | > 50
COc1ccccc1-c1nc(N)nc2c1C1CCC2(C)C1(C)C (stereo not drawn) [Compound 3m, 4-(2-Methoxyphenyl)-8,9,9-trimethyl-5,6,7,8-tetrahydro-5,8-methanoquinazolin-2-amine] | > 50 | > 50 | > 50 | > 50
COc1cccc(-c2nc(N)nc3c2C2CCC3(C)C2(C)C)c1 (stereo not drawn) [Compound 3n, 4-(3-Methoxyphenyl)-8,9,9-trimethyl-5,6,7,8-tetrahydro-5,8-methanoquinazolin-2-amine] | > 50 | > 50 | > 50 | > 50
COc1ccc(-c2nc(N)nc3c2C2CCC3(C)C2(C)C)cc1 (stereo not drawn) [Compound 3o, 4-(4-Methoxyphenyl)-8,9,9-trimethyl-5,6,7,8-tetrahydro-5,8-methanoquinazolin-2-amine] | > 50 | > 50 | > 50 | > 50
CC12CCC(c3c(-c4ccccc4O)nc(N)nc31)C2(C)C (stereo not drawn) [Compound 3p, 2-(2-Amino-8,9,9-trimethyl-5,6,7,8-tetrahydro-5,8-methanoquinazolin-4-yl)phenol] | 14 ± 0.16 | > 50 | 16.3 ± 0.26 | > 50
CC12CCC(c3c(-c4cccc(O)c4)nc(N)nc31)C2(C)C (stereo not drawn) [Compound 3q, 3-(2-Amino-8,9,9-trimethyl-5,6,7,8-tetrahydro-5,8-methanoquinazolin-4-yl)phenol] | > 50 | > 50 | > 50 | > 50
CC12CCC(c3c(-c4ccc(O)cc4)nc(N)nc31)C2(C)C (stereo not drawn) [Compound 3r, 4-(2-Amino-8,9,9-trimethyl-5,6,7,8-tetrahydro-5,8-methanoquinazolin-4-yl)phenol] | > 50 | > 50 | > 50 | > 50
CC12CCC(c3c(-c4ccccn4)nc(N)nc31)C2(C)C (stereo not drawn) [Compound 3s, 8,9,9-Trimethyl-4-(pyridin-2-yl)-5,6,7,8-tetrahydro-5,8-methanoquinazolin-2-amine] | > 50 | > 50 | > 50 | > 50
CC12CCC(c3c(-c4cccnc4)nc(N)nc31)C2(C)C (stereo not drawn) [Compound 3t, 8,9,9-Trimethyl-4-(pyridin-3-yl)-5,6,7,8-tetrahydro-5,8-methanoquinazolin-2-amine] | > 50 | > 50 | > 50 | > 50
CC12CCC(c3c(-c4ccncc4)nc(N)nc31)C2(C)C (stereo not drawn) [Compound 3u, 8,9,9-Trimethyl-4-(pyridin-4-yl)-5,6,7,8-tetrahydro-5,8-methanoquinazolin-2-amine] | > 50 | > 50 | > 50 | > 50
CN(C)c1ccc(-c2nc(N)nc3c2C2CCC3(C)C2(C)C)cc1 (stereo not drawn) [Compound 3v, 4-(4-(Dimethylamino)phenyl)-8,9,9-trimethyl-5,6,7,8-tetrahydro-5,8-methanoquinazolin-2-amine] | > 50 | > 50 | > 50 | > 50
CC12CCC(c3c(-c4ccc([N+](=O)[O-])cc4)nc(N)nc31)C2(C)C (stereo not drawn) [Compound 3w, 8,9,9-Trimethyl-4-(4-nitrophenyl)-5,6,7,8-tetrahydro-5,8-methanoquinazolin-2-amine] | 10.84 ± 0.09 | 9.58 ± 0.11 | 6.21 ± 0.14 | > 50
CC12CCC(c3c(-c4ccccc4)nc(N)nc31)C2(C)C (stereo not drawn) [Compound 3x, 8,9,9-Trimethyl-4-phenyl-5,6,7,8-tetrahydro-5,8-methanoquinazolin-2-amine] | > 50 | > 50 | 29.88 ± 0.16 | > 50
COc1cc([C@@H]2c3cc4c(cc3[C@@H](O[C@@H]3O[C@@H]5CO[C@@H](C)O[C@H]5[C@H](O)[C@H]3O)[C@H]3COC(=O)[C@H]23)OCO4)cc(OC)c1O [Etoposide, reference compound] | 10.9 ± 0.79 | 1.92 ± 0.17 | 3.97 ± 0.45 | 8.89 ± 0.7
